Data set [1] concerns the target T1, hEag1 channels (Homo sapiens, UniProt O95259).
T1 sequence (O95259 1-989): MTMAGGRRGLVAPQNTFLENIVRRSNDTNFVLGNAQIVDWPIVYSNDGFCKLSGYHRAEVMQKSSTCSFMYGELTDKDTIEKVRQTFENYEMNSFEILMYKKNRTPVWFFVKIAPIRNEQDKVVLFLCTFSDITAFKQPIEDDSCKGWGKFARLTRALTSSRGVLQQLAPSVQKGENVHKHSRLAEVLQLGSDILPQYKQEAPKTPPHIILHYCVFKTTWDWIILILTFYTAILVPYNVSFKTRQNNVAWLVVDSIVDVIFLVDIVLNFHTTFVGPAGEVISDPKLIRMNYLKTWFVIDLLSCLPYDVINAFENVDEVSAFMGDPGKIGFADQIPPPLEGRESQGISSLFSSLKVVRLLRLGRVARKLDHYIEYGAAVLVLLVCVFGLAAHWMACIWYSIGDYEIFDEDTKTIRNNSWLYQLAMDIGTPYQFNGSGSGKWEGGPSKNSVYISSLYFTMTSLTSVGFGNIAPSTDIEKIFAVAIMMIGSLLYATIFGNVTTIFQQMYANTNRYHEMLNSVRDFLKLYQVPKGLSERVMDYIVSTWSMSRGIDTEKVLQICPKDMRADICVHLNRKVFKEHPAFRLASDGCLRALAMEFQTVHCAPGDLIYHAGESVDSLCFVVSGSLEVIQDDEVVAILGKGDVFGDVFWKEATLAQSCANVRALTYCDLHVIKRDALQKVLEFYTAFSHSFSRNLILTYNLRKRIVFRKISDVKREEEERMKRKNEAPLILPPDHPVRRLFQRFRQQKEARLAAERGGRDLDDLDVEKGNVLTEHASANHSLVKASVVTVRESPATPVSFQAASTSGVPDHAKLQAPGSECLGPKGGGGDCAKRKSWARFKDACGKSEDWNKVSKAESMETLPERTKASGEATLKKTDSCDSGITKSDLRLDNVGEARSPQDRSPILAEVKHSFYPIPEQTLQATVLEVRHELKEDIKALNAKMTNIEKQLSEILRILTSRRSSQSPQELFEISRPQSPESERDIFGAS
The experiment in a line: Cell-attached patch recordings of hEag1 currents, drug in bath. Format: cell-based. The settings on record: 140 mM external K+, 60 mV. The method, boiled down:
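hEag1-expressing cells grown 24–72 h on poly-L-lysine-coated coverslips; cell-attached patches at room temperature. Bath held 140 mM K+; pipette held control external solution (160 NaCl, 2.5 KCl, 2 CaCl2, 1 MgCl2, 10 HEPES, pH 7.4) without glucose. 1-s steps to 60 mV from −70 mV were recorded before, during and after washout of bath-applied drug.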

In data set [2] the target is T1, hEag1 channels. The experiment in a line: hEag1 channels expressed in Xenopus oocytes. Format: cell-based.
For data set [3], the target named is T2, Kv2.1 (Homo sapiens, UniProt Q14721).
T2 sequence (Q14721 1-858): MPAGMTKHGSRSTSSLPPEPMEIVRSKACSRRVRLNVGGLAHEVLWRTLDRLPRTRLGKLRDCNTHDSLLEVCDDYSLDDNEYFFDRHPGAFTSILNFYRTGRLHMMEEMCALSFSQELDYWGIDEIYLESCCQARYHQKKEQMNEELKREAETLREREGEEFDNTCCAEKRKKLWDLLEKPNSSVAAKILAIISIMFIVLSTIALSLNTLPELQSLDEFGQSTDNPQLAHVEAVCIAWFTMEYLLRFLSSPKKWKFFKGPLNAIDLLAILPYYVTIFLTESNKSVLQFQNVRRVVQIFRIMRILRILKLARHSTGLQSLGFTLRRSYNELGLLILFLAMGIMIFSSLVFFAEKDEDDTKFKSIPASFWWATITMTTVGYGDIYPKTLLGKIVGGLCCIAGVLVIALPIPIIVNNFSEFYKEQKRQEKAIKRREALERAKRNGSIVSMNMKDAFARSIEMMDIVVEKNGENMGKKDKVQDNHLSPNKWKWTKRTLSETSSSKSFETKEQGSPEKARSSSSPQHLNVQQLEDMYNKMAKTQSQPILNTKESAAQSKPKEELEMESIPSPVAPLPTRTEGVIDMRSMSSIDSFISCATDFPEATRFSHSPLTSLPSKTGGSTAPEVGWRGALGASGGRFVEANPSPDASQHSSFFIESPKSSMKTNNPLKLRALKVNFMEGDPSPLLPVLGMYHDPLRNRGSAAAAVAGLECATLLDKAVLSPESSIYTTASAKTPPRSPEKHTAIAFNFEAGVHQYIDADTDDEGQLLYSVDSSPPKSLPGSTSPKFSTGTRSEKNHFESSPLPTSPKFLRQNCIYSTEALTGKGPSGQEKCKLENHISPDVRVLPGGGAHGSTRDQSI
The experiment in a line: Kv2.1 channels. It is filed as cell-based. The settings on record: concentrations up to 10 μM, unpublished data.

The target of data set [4] is T3, Kv4.2 (Homo sapiens, UniProt Q9NZV8).
T3 sequence (Q9NZV8 1-630): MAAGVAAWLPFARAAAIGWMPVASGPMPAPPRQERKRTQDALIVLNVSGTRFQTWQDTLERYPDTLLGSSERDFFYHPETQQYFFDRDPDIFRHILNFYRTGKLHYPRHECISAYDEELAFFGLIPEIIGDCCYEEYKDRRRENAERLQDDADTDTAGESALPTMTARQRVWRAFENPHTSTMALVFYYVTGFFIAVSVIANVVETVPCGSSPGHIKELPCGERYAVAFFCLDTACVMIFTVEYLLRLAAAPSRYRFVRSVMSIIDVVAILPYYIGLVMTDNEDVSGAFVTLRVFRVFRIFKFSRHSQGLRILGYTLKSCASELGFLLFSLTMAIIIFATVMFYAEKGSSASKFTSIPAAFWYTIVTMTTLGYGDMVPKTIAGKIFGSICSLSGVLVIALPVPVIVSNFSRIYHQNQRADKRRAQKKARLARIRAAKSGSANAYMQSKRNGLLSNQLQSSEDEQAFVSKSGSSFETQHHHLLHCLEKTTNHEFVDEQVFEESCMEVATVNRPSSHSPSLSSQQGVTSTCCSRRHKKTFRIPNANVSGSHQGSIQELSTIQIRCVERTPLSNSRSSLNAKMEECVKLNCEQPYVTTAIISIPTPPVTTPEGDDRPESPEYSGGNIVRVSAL
The experiment in a line: Kv4.2 channels. Particulars: concentrations up to 10 μM, unpublished data. Format: cell-based.

For data set [5] the following is noted: ref Fischer et al., 1997, 1998; cited from earlier work.
The test system of data set [6] is Kv1.1. Particulars: concentrations up to 10 μM; ref Suessbrich et al., 1996; cited from earlier work.
Data set [7] relates to outward currents of ventricular cardiomyocytes. Particulars: concentrations <10 μM; ref Berul and Morad, 1995; cited from earlier work.
The subject of data set [8] is breast cancer cells. The settings on record: ref Ouadid-Ahidouch et al., 2001; cited from earlier work.

For orientation: IC50 means the concentration that gives 50% inhibition.

Turning to `COc1ccc(CCN2CCC(Nc3nc4ccccc4n3Cc3ccc(F)cc3)CC2)cc1` [astemizole], in data set [1], the “block of channels in cell-attached patches by bath application” value is on record as “blocked”. This molecule also displayed an IC50 in data set [2] of roughly 1500 nM. Moreover, the effect on current result in data set [3], in data set [4] and in data set [6] was “no significant effects” in each case. For the same molecule, in data set [5], the “pK a1” value is 5.6. Also, the “pK a2” value in data set [5] was 8.5. In addition, in data set [7], the effect on currents entry is “no effects”. For the same molecule, the “effect on proliferation rate” value in data set [8] was “significant reduction”.

The values above are taken from article PMC2233905 (The Journal of General Physiology, 2004).
